Test results published in paper PMC9942872 (Proceedings of the National Academy of Sciences of the …, 2023).

Target: T1, NaLdpA (Novosphingobium aromaticivorans, UniProt Q2G4I2)
T1 sequence (Q2G4I2 1-243): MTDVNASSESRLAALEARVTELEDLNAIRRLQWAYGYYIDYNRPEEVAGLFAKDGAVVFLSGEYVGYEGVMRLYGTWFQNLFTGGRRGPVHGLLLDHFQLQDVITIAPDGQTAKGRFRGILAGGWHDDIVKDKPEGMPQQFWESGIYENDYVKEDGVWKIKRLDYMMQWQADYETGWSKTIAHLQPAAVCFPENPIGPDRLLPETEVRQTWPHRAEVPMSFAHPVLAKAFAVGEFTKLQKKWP
Assay: spectrophotometric lignostilbene production, product inhibition
Type: biochemical
Method in brief: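 Recombinant polyHis-tagged enzyme expressed in E. coli, purified by chromatography and stored at −80 °C. Reactions were run in air-saturated MOPS (I = 0.1 M), pH 7.0, at 25 °C. Erythro-DGPD substrate concentration was varied, with lignostilbene added at 0, 1, 2, 4 or 10 μM.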

Ki: 330 ± 30 nM
SMILES: COc1cc(/C=C/c2ccc(O)c(OC)c2)ccc1O [lignostilbene]
